Screening results from PubChem BioAssay.
ATG4B inh: inhibitors of human ATG4B cysteine protease. Q9Y4P1. ATG4B cleavage of LC3-PLA2, NBD-HPC fluorescence, 1 h. inhibition, % at 8.33 µM. actives 0.51% (n = 340,000); in the data active means inhibition above about 40%
MEKK2 WT-MEK5: raises or lowers MEK5 binding to wildtype human MEKK2 PB1 domain. Q9Y2U5. bead flow cytometry, Alexa488-MEK5 binding to MEKK2 WT; actives lie on both sides. binding response (% of control), % at 10 µM. actives 1.1% (n = 290,000). AID 1531; in the data active means binding response below about 67% or above about 130%
MEKK2mut PB1 HTS: signal of MEK5 binding to mutant human MEKK2 PB1 domain; bead flow cytometry, Alexa488-MEK5 binding to MEKK2 mutant; percent response, % at 10 µM; actives 0.35% (n = 290,000); in the data active means percent response above about 24%, passing the limit was not always enough
MEKK3 PB1 HTS: modulators (inhibitors or enhancers) of MEK5 binding to human MEKK3 PB1 domain; Q99759; bead-based flow cytometry, Alexa488-MEK5 binding to MEKK3; actives lie on both sides; 0 = blocked by unlabeled MEK5, 100 = vehicle; binding response (% of control), % at 10 µM; actives 1.4% (n = 290,000); AID 1529;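 active means binding response more than 3 SD above or below the average of its plate-row segment, actives on both sides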;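 further: Alexa488 bead fluorescence after subtracting the streptavidin-only scavenger bead signal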
Target sequence (Q99759 whole entry, looked up, the tested form may be a part): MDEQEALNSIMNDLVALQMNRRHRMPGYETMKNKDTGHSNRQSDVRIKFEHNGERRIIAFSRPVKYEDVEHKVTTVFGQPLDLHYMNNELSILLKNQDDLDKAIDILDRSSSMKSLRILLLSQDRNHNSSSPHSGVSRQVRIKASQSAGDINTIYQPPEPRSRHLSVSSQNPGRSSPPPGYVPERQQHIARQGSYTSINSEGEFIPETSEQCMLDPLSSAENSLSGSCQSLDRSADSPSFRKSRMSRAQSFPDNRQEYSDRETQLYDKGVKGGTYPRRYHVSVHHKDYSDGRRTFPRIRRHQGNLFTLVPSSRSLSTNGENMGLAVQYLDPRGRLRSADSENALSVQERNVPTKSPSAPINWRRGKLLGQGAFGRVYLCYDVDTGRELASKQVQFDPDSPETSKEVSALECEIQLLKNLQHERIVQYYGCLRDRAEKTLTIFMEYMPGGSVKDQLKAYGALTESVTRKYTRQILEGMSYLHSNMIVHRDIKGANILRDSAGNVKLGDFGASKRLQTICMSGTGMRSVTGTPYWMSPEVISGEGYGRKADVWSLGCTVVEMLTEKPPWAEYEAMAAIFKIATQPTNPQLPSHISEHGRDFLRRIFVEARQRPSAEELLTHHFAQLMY
B2AR ag: human beta-2 adrenergic receptor agonism by FAP. Am2.2-beta2AR cells, FAP receptor internalization, flow cytometry. response, % (concentration not given with the values). actives 0.43% (n = 340,000). AID 504454;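 active means response above a set limit, near 3 SD of response in nonfluorescent compounds, cut at about 42% in these data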
Dynein cargo inh: blocks dynein driven cargo transport along microtubules. 3617.4 mouse cells, GR-EGFP nuclear translocation imaging; test concentration mostly 20 µM; stimulated with dexamethasone, 1 µM; stronger effect = lower value. z-score, hits read low. actives 0.47% (n = 220,000);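 active means plate z-score of nuclear minus cytoplasmic receptor signal below a set negative limit, without overly bright fluorescence or cell loss, cut at about -3.5 in these data, passing the limit was not always enough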;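 further: z-score of nuclear minus cytoplasmic ring GR-EGFP intensity difference per well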
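Medium: Induction medium lacking tetracycline, stripped serum | Probe or stimulus: 1.0 µM final dexamethasone stimulus | Schedule: 48 h induction, then 1 h compound, then 30 min agonist, 37 °C | Signal: Automated 10x imaging of fixed Hoechst-stained cells | Evaluation: Per-cell GR-EGFP intensity, nucleus versus surrounding cytoplasmic ring, well-averaged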
MEKK2wt confirm: raises or lowers MEK5 binding to wildtype human MEKK2, retest. shares compounds with MEKK3 PB1 HTS. bead flow cytometry, Alexa488-MEK5 binding to MEKK2 WT; actives lie on both sides. binding response (% of control), % at 10 µM. actives 2.4% (n = 5,900); in the data active means binding response below about 16% or above about 210%; inactive means in between
MEKK2mut-MEK5: signal of MEK5 binding to mutant human MEKK2, retest; shares compounds with MEKK3 PB1 HTS; bead flow cytometry, Alexa488-MEK5 binding to MEKK2 mutant; percent response, % at 10 µM; actives 2% (n = 5,900); in the data active means percent response mostly above about 71%, no sharp cut-off; inactive means mostly below about 38%;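 further: higher means compound restores mutant binding toward wildtype level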
MEKK3 confirm: MEKK3-MEK5 PB1 inhibition, single concentration confirmation; AID 1894; shares compounds with MEKK3 PB1 HTS; binding response (% of control), % at 10 µM; actives 1.8% (n = 5,900); bead flow cytometry, Alexa488-MEK5 binding to MEKK3; stronger effect = lower value;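 active means binding response below 72% of control, or above a set upper limit, though filed actives all read lower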
Of the large screens only hits and unclear results are named; the others gave an inactive call (follow-up assays come after a bar, where shown); [ ] = remark or other dose. An excerpt weighted towards active compounds, which were near 2.9% of everything screened.

C/C(CC(=O)Nc1cccc(Cl)c1Cl)=N\NC(=O)c1ccccc1C	MEKK2 WT-MEK5 4.0[inhibitor], MEKK3 PB1 HTS 3.0[inhibitor] | MEKK2wt confirm inactive | MEKK2mut-MEK5 inactive | MEKK3 confirm inactive
CCN(CC)c1ccc(C(=O)NC(=S)N2CCN(Cc3ccc4c(c3)OCO4)CC2)cc1	MEKK3 PB1 HTS 145 | MEKK2wt confirm inactive | MEKK2mut-MEK5 inactive | MEKK3 confirm inactive
CC(=O)N1N=C(c2ccco2)CC1c1cccs1 (stereo unspecified)	none
COc1ccc(CCNC(=O)CN(c2ccc(OC)c(OC)c2)S(C)(=O)=O)cc1OC	MEKK3 PB1 HTS 122.0 | MEKK2wt confirm inactive | MEKK2mut-MEK5 inactive | MEKK3 confirm inactive
Cc1nnc(SCc2ccccc2CSc2nnc(C)s2)s1	MEKK3 PB1 HTS 130 | MEKK2wt confirm inactive | MEKK2mut-MEK5 inactive | MEKK3 confirm inactive
CC1=Nc2ccccc2/C1=C\c1nc(-c2ccc(F)cc2)oc1O	MEKK2 WT-MEK5 7.0, MEKK3 PB1 HTS 9.0[inhibitor] | MEKK2wt confirm inactive | MEKK2mut-MEK5 inactive | MEKK3 confirm inactive
Cc1cccc(Nc2ncnc(N)c2[N+](=O)[O-])n1	none
O=C(Nc1ccc(CN2CCS(=O)(=O)CC2)cc1)c1ccc(Cl)cc1	none
S=C1NCC(c2ccccc2)S1 (stereo unspecified)	none (no result: MEKK2 WT-MEK5, MEKK2mut PB1 HTS, MEKK3 PB1 HTS, Dynein cargo inh)
CC1CCCCC12NC(=O)N(CC(=O)N1CCN(C(=O)c3ccco3)CC1)C2=O (stereo unspecified)	none (no result: MEKK2 WT-MEK5, MEKK2mut PB1 HTS, MEKK3 PB1 HTS, Dynein cargo inh)
CN(Cc1cnccn1)Cc1cn(Cc2ccccc2)nc1-c1ccc2c(c1)OCO2	none
CC(=O)c1c(C)[nH]c(C(=O)NC2=NCCS2)c1C	MEKK2 WT-MEK5 3.0[inhibitor], MEKK3 PB1 HTS 2.0[inhibitor] | MEKK2wt confirm 1.0[inhibitor] | MEKK2mut-MEK5 inactive | MEKK3 confirm 2.0
COCOc1ccc(-c2oc3c(C/C=C(\C)CCC=C(C)C)ccc(O)c3c(=O)c2OCOC)c(OCOC)c1	none (no result: B2AR ag, Dynein cargo inh)
Cc1cccc(-n2[nH]c(C)c(C=Nc3ccc4[nH]c(=O)[nH]c4c3)c2=O)c1	MEKK3 PB1 HTS 129.0 | MEKK2wt confirm inactive | MEKK2mut-MEK5 inactive | MEKK3 confirm inactive
CC(Sc1nc(-c2ccccc2)cc(C(F)(F)F)n1)C(=O)O (stereo unspecified)	none
COCCn1c(N)c(N(Cc2ccccc2)C(=O)c2cc3ccccc3o2)c(=O)[nH]c1=O	none
O=C(COC(=O)c1cc([N+](=O)[O-])ccc1Cl)NC1CCCC1	none (no result: Dynein cargo inh)
CC1CCCN(C(=O)c2ccc3c(=O)n(C4CCCC4)c(=S)[nH]c3c2)C1 (stereo unspecified)	none
COc1ccc(CCNC(=O)c2ccc3c(SCC(=O)O)c4c(nc3c2)CCCC4)cc1OC	none
O=C(O)c1ccc(CSc2nnc(-c3ccc(Cl)cc3)o2)cc1	none (no result: Dynein cargo inh)
Cc1cc(NC(=O)CCC(=O)N(c2ccccc2)C(C)C(=O)NC2CCCC2)no1 (stereo unspecified)	none (no result: Dynein cargo inh)
CNS(=O)(=O)c1cccc(C(=O)OCC(=O)/C=C2/N(C)c3ccccc3C2(C)C)c1	MEKK3 PB1 HTS 131 | MEKK2wt confirm inactive | MEKK2mut-MEK5 inactive | MEKK3 confirm inactive
CCOC(=O)c1c(NC(=O)CCC(=O)N2CCOCC2)sc2c1CC(C)(C)OC2	MEKK3 PB1 HTS 79[inhibitor] | MEKK2wt confirm inactive | MEKK2mut-MEK5 inactive | MEKK3 confirm inactive
CCc1nccn1CCC(=O)N1CCCC(N2CCN(c3cccc(Cl)c3)CC2)C1 (stereo unspecified)	none (no result: Dynein cargo inh)
CCn1cc(C(=O)NCc2ccc3c(c2)OCO3)c(=O)c2cc(F)c(N3CCN(C)CC3)cc21	MEKK2 WT-MEK5 138 | MEKK2wt confirm inactive | MEKK2mut-MEK5 inactive | MEKK3 confirm inactive
Cc1ccc(S(=O)(=O)N2CCCC2)cc1[N+](=O)[O-]	none
COC(=O)c1ccc2c(=O)n(CCCCCC(=O)N3CCN(c4ccccc4)CC3)c(=O)[nH]c2c1	MEKK3 PB1 HTS 122 | MEKK2wt confirm inactive | MEKK2mut-MEK5 inactive | MEKK3 confirm inactive
CCC(C)c1ccc(NC(=O)c2ccco2)cc1 (stereo unspecified)	none (no result: Dynein cargo inh)
CS(=O)(=O)N1N=C(c2cccs2)CC1c1ccccc1O (stereo unspecified)	MEKK2 WT-MEK5 0.0[inhibitor] | MEKK2wt confirm inactive | MEKK2mut-MEK5 inactive | MEKK3 confirm inactive
O=C1CC(=C(c2ccccc2)c2ccccc2)C(=O)N1CCCCN1CCN(c2cccc(Cl)c2)CC1	MEKK2 WT-MEK5 142.0 | MEKK2wt confirm inactive | MEKK2mut-MEK5 inactive | MEKK3 confirm inactive
CC1(c2ccccc2)CC(C)(C)N2C(=O)/C(=C3\SC(=S)NC3=O)c3cccc1c32 (stereo unspecified)	MEKK3 PB1 HTS 147 | MEKK2wt confirm inactive | MEKK2mut-MEK5 inactive | MEKK3 confirm inactive
COc1ccc(-c2nnc3ccc(SCC(=O)Nc4nccs4)nn23)cc1OC	MEKK3 PB1 HTS 128.0 | MEKK2wt confirm inactive | MEKK2mut-MEK5 inactive | MEKK3 confirm inactive
O=C(Cc1ccc(-n2cccc2)cc1)NC1CCCCC1	none
COC(=O)c1ccc(C2C(Oc3ccc(OC)cc3)C(=O)N2CCc2ccc(OC)c(OC)c2)cc1 (stereo unspecified)	MEKK3 PB1 HTS 157 | MEKK2wt confirm inactive | MEKK2mut-MEK5 inactive | MEKK3 confirm inactive
CCOC(=O)c1ccc(NC(=S)N(CCCN2CCN(CC)CC2)Cc2cccs2)cc1	none
CC1=CC2=NC(=O)/C(=C\c3cccn3CCOc3cccc(C)c3)C(=N)N2O1	none
CCOc1ccccc1NC(=S)N1C2CCC1CC(NC(=O)NC13CC4CC(CC(C4)C1)C3)C2 (stereo unspecified)	MEKK3 PB1 HTS 72[inhibitor] | MEKK2wt confirm inactive | MEKK2mut-MEK5 inactive | MEKK3 confirm inactive
CCS(=O)(=O)N1N=C(c2cccs2)CC1c1cc2cc(C)ccc2nc1Cl (stereo unspecified)	MEKK2 WT-MEK5 -9.0[inhibitor] | MEKK2wt confirm inactive | MEKK2mut-MEK5 inactive | MEKK3 confirm inactive
COc1ccc(CN(C)CC(=O)Nc2cc(OC)c([N+](=O)[O-])cc2C)c(OC)c1	MEKK3 PB1 HTS 133 | MEKK2wt confirm inactive | MEKK2mut-MEK5 inactive | MEKK3 confirm inactive
Brc1cnc(OCc2ccccc2)nc1OCc1ccccc1	none (no result: MEKK2 WT-MEK5, MEKK2mut PB1 HTS, MEKK3 PB1 HTS, Dynein cargo inh)
CC12CN3CC(C)(CN(C1)C3c1ccc(Cl)cc1)C2 (stereo unspecified)	none
CC1Cc2ccccc2N1C1=NS(=O)(=O)c2ccccc21 (stereo unspecified)	none
Cc1cc(C(=O)COC(=O)Cc2n[nH]c(=O)c3ccccc23)c(C)n1-c1ccc2c(c1)OCCO2	MEKK3 PB1 HTS 135 | MEKK2wt confirm inactive | MEKK2mut-MEK5 inactive | MEKK3 confirm inactive
